Data as given in ChEMBL document CHEMBL1687930 (J Med Chem, 2011).
Active and inactive are the calls of the source. The rule behind the calls is not given here.

Experiments:
[1] = Growth inhibition of dog MDCK2 cells; assay type: functional; conditions: Canis lupus familiaris, MDCK-II
Outline: (§1)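 Parental lines (MDCKII, LLC-PK1) and matched Pgp-overexpressing lines (MDCKII-MDR1, about 500-fold Pgp; L-MDR1, about 25000-fold Pgp) were tested with and without the Pgp inhibitor LY335979. Each experiment was run at least in triplicate, with 8 wells per concentration. GI50 came from a nonlinear four-parameter sigmoidal concentration-response fit.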

[2] = Growth inhibition of dog MDCK2-MDR1 cells overexpressing human P-glycoprotein; assay type: functional; conditions: Canis lupus familiaris, MDCK-II; outline: as §1
[3] = Growth inhibition of dog MDCK2 cells in presence of P-glycoprotein inhibitor LY335979; assay type: functional; conditions: Canis lupus familiaris, MDCK-II; outline: as §1
[4] = Growth inhibition of dog MDCK2-MDR1 cells overexpressing human P-glycoprotein in presence of P-glycoprotein inhibitor LY335979; assay type: functional; conditions: Canis lupus familiaris, MDCK-II; outline: as §1
MDCK-II = assay: Ratio of GI50 for dog MDCK2-MDR1 cells overexpressing human P-glycoprotein to GI50 for dog MDCK2 cells; assay type: functional, Canis lupus familiaris
LLC-PK1 [5] = assay: Growth inhibition of pig LLC-PK1 cells; assay type: functional; conditions: Sus scrofa; outline: as §1
[6] = Growth inhibition of pig L-MDR1 cells overexpressing human P-glycoprotein; assay type: functional; conditions: Sus scrofa; outline: as §1
LLC-PK1 [7] = assay: Growth inhibition of pig LLC-PK1 cells in presence of P-glycoprotein inhibitor LY335979; assay type: functional; conditions: Sus scrofa; outline: as §1
[8] = Growth inhibition of pig L-MDR1 cells overexpressing human P-glycoprotein in presence of P-glycoprotein inhibitor LY335979; assay type: functional; conditions: Sus scrofa; outline: as §1
LLC-PK1 [9] = assay: Ratio of GI50 for pig L-MDR1 cells overexpressing human P-glycoprotein to GI50 for pig LLC-PK1 cells; assay type: functional, Sus scrofa
Outline: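 MDR ratio is the GI50 in L-MDR1 cells (Pgp-overexpressing) divided by the GI50 in parental LLC-PK1 cells. Each GI50 came from growth inhibition run at least in triplicate, with 8 wells per concentration, fitted by a four-parameter sigmoidal model.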

[10] = biological target: T1, Kinesin-like protein KIF11 (Homo sapiens, UniProt P52732); assay: Inhibition of untagged human Eg5 basal ATPase activity; conditions: read-out: Ki(app)
T1 sequence (P52732 whole entry): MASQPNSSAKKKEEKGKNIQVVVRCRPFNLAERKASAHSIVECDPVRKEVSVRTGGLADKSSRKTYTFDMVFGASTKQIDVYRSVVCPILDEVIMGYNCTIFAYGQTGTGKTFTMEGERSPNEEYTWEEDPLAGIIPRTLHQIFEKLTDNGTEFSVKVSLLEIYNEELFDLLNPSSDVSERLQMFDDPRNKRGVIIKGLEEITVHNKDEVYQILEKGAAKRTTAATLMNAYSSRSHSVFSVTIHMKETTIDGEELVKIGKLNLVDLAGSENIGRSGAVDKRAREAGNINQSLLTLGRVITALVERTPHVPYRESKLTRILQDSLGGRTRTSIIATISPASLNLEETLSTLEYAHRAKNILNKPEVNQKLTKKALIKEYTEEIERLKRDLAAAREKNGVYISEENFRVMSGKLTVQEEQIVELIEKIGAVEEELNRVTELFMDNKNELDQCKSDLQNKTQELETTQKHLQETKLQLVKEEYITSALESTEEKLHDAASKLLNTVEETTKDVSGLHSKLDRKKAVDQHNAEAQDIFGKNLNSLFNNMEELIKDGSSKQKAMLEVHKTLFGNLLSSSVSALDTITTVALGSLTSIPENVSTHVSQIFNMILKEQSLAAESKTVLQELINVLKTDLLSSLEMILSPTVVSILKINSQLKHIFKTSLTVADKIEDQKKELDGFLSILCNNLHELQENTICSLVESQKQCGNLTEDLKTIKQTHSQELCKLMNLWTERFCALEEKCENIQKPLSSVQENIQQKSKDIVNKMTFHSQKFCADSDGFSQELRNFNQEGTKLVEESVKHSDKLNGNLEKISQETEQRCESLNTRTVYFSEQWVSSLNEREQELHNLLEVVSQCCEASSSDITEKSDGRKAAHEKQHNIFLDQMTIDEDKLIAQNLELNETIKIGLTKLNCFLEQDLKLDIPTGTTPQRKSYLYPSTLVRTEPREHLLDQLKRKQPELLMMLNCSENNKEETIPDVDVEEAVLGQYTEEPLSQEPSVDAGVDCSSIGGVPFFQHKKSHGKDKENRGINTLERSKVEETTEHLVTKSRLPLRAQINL

[11] = biological target: T1, Kinesin-like protein KIF11; assay: Inhibition of untagged human Eg5 microtubule-stimulated ATPase activity
[12] = biological target: T2, Kinesin-like protein KIF11 (Homo sapiens) (UniProt P52732); assay: Binding affinity to Eg5 at 2 mM by crystallography
T2 sequence (whole entry): T1 sequence (P52732 whole entry)

[13] = biological target: T2, Kinesin-like protein KIF11 (Homo sapiens); assay: Inhibition of untagged human Eg5 basal ATPase activity
[14] = biological target: T2, Kinesin-like protein KIF11 (Homo sapiens); assay: Inhibition of untagged human Eg5 microtubule-stimulated ATPase activity

Row | inhibition [13] | inhibition [14] | SMILES | GI50 [1] [nM] | GI50 [2] [nM] | GI50 [3] [nM] | GI50 [4] [nM] | RatioGI50 (MDCK-II) | GI50 (LLC-PK1 [5]) [nM] | GI50 [6] [nM] | GI50 (LLC-PK1 [7]) [nM] | GI50 [8] [nM] | RatioGI50 (LLC-PK1 [9]) | Ki [10] [nM] | IC50 [11] [nM] | Activity [12]
1 | – | – | N[C@@H](CSC(c1ccccc1)(c1ccccc1)c1ccc(I)cc1)C(=O)O | 100 | 330 | 110 | 180 | 3.4 | 330 | 9170 | 440 | 610 | 27.6 | < 50 | 19.3 | –
2 | – | – | Cc1ccc(C(SC[C@H](N)C(=O)O)(c2ccccc2)c2ccccc2)cc1 | 90 | 350 | 80 | 120 | 3.8 | 1050 | 3830 | 1180 | 490 | 3.7 | < 50 | 61.7 | –
3 | – | – | CCCCc1ccc(C(SC[C@H](N)C(=O)O)(c2ccccc2)c2ccccc2)cc1 | – | – | – | – | – | – | – | – | – | – | 84.2 | 93.3 | –
4 | – | – | N[C@@H](CSC(c1ccccc1)(c1ccccc1)c1ccc(Br)cc1)C(=O)O | 250 | 670 | 250 | 210 | 2.7 | 3200 | 6780 | 2120 | 2350 | 2.1 | < 50 | 26.8 | –
5 | – | – | CCC(CC)C(SC[C@H](N)C(=O)O)(c1ccccc1)c1ccccc1 | – | – | – | – | – | – | – | – | – | – | 302 | 1630 | –
6 | – | – | N[C@H](CSC(c1ccccc1)(c1ccccc1)c1ccccc1)C(=O)O | 610 | 3150 | 920 | 780 | – | 940 | 36600 | 1070 | 4460 | – | – | – | –
7 | – | – | CSc1ccc(C(SC[C@H](N)C(=O)O)(c2ccccc2)c2ccccc2)cc1 | 110 | 410 | 110 | 210 | 3.7 | 340 | 11800 | 300 | 670 | 35.1 | < 50 | 21.8 | –
8 | – | – | CCc1ccc(C(SC[C@H](N)C(=O)O)(c2ccccc2)c2ccccc2)cc1 | 230 | 560 | 290 | 170 | 2.4 | 340 | 10800 | 300 | 160 | 31.8 | < 50 | 55.4 | –
9 | – | – | N[C@@H](CSC(c1ccccc1)(c1ccccc1)c1ccc(C2CCCCC2)cc1)C(=O)O | 24300 | 50800 | 17600 | 17900 | 2.1 | 47900 | – | 64900 | 56800 | – | 3260 | 1580 | –
10 | – | – | N[C@@H](CSC(c1ccccc1)(c1ccccc1)c1ccc(Cl)cc1)C(=O)O | 280 | 560 | 330 | 270 | 2 | 2110 | 6210 | 2450 | 1610 | 2.9 | < 50 | 53.3 | Active
11 | – | – | CC(C)(C)c1ccc(C(SC[C@H](N)C(=O)O)(c2ccccc2)c2ccccc2)cc1 | 2860 | 19500 | 2480 | 3010 | 6.8 | 4280 | – | 5410 | 13500 | >12.5 | 429 | 1240 | –
12 | inactive | inactive | CN(C)[C@@H](CSC(c1ccccc1)(c1ccccc1)c1ccccc1)C(=O)O | – | – | – | – | – | – | – | – | – | – | – | – | –
13 | – | – | COc1ccc(C(SC[C@H](N)C(=O)O)(c2ccccc2)c2ccccc2)cc1 | 220 | 540 | 240 | 80 | – | 1660 | 6910 | 2050 | 1650 | – | – | – | –
14 | – | – | CCC(C)C(SC[C@H](N)C(=O)O)(c1ccccc1)c1ccccc1 (mixture of isomers) | – | – | – | – | – | – | – | – | – | – | – | 549 | Active
15 | – | – | N[C@@H](CSC(c1ccccc1)(c1ccccc1)c1ccc(C(F)(F)F)cc1)C(=O)O | 320 | 670 | 330 | 270 | 2.1 | 1000 | 8020 | 510 | 1020 | 8 | < 50 | 116 | –
16 | – | – | CC(C)c1ccc(C(SC[C@H](N)C(=O)O)(c2ccccc2)c2ccccc2)cc1 | 780 | 2750 | 840 | 880 | 3.5 | 1050 | 36700 | 1510 | 1050 | 34.8 | < 50 | 144 | –
17 | – | – | N[C@@H](CSC(c1ccccc1)(c1ccccc1)c1ccccc1)C(=O)O [S-TRITYL-L-CYSTEINE] | 860 | 2300 | 890 | 580 | – | 1060 | 33000 | 1110 | 3020 | – | – | – | –
18 | – | – | N[C@@H](CSC(c1ccccc1)(c1ccccc1)c1cccs1)C(=O)O | – | – | – | – | – | – | – | – | – | – | 58300 | 41700 | –
19 | – | – | NC(CSC(c1ccccc1)(c1ccccc1)c1ccc(C(=O)O)cc1)C(=O)O (stereo not given) | – | – | – | – | – | – | – | – | – | – | 2540 | 14100 | –
20 | – | – | CCCc1ccc(C(SC[C@H](N)C(=O)O)(c2ccccc2)c2ccccc2)cc1 | 680 | 1680 | 710 | 630 | 2.5 | 1950 | 37600 | 1100 | 1760 | 19.3 | < 50 | 85.9 | –
21 | – | – | N[C@@H](CSC(c1ccccc1)(c1ccccc1)c1ccc2ccccc2c1)C(=O)O | 60 | 190 | 70 | 50 | 3.1 | 160 | 6180 | 180 | 290 | 38.6 | < 50 | 16.3 | –
22 | – | – | N[C@@H](CSC(c1ccccc1)(c1ccccc1)c1ccc(-c2ccccc2)cc1)C(=O)O | 22700 | 68500 | 20000 | 24500 | 3 | 77800 | – | 75600 | 110000 | – | 1350 | 1970 | –
23 | – | – | CCCCC(SC[C@H](N)C(=O)O)(c1ccccc1)c1ccccc1 | – | – | – | – | – | – | – | – | – | – | < 50 | 319 | –
24 | – | – | CC[C@]1(O)C[C@H]2CN(CCc3c([nH]c4ccccc34)[C@@](C(=O)OC)(c3cc4c(cc3OC)N(C=O)[C@H]3[C@@](O)(C(=O)OC)[C@H](OC(C)=O)[C@]5(CC)C=CCN6CC[C@]43[C@@H]65)C2)C1 [VINCRISTINE] | 2650 | 107000 | 430 | 340 | 40.3 | 30 | 2100 | – | – | 70 | – | – | –
25 | – | – | CC(C)C(SC[C@H](N)C(=O)O)(c1ccccc1)c1ccccc1 | – | – | – | – | – | – | – | – | – | – | 175 | 1150 | –
